An excerpt weighted towards active compounds, which were near 2.4% of everything screened.
PfG6PD inh: PfG6PD (Plasmodium falciparum) enzyme inhibition; PfGluPho enzyme, NADPH resazurin-diaphorase fluorescence; inhibition, % at 20 µM; 350,000 tested, 0.78% active; AID 504690;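 active means inhibition reaching at least a set limit at 20 µM in the primary screen, cut at about 59% in these data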
A3G deaminase: blocks human APOBEC3G single-stranded DNA deamination; Q9HC16; recombinant A3G, ssDNA deamination FAM/TAMRA fluorescence; inhibition, % at 20 µM; 330,000 tested, 0.28% active; AID 493012;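 active means inhibition of at least 40% at 20 µM, with no more than 30% in the related APOBEC3A deaminase screen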
Target sequence (Q9HC16 whole entry, looked up): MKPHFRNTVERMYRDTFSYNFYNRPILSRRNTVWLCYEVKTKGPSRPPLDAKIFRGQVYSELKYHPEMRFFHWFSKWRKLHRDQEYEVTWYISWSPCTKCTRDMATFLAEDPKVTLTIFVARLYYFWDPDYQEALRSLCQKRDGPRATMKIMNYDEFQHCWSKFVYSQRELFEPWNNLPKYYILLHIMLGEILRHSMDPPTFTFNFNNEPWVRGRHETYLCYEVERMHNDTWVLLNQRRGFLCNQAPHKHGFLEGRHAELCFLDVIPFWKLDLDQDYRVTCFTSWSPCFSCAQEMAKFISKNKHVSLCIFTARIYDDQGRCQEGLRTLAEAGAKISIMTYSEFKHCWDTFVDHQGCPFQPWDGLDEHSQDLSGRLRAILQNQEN
APOBEC3A inh: human APOBEC3A DNA deaminase inhibition; P31941; recombinant A3A, FAM/TAMRA ssDNA deamination fluorescence; inhibition, % at 20 µM; 330,000 tested, 0.41% active; AID 493011;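 active means at least 40% inhibition at 20 µM here, with at most 30% in a related deaminase screen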
Target sequence (P31941 whole entry, looked up): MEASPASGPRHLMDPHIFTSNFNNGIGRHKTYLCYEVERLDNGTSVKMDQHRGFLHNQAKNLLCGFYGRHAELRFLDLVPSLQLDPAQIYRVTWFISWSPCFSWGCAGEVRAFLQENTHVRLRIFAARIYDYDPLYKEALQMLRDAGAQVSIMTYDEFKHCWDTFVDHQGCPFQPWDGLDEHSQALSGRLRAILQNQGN
UBC9 SUMO inh: inhibitors of human SUMOylation (UBC9); P63279; HTRF SUMOylation assay, SAE1/SAE2 + UBC9, in vitro; inhibition, % at 35 µM; 290,000 tested, 0.36% active; AID 2006; in the data active means inhibition above about 50%, passing the limit was not always enough
M18AAP inhibitor: blocks P. falciparum M18 aspartyl aminopeptidase; recombinant PfM18AAP, H-Glu-NHMec fluorogenic cleavage; inhibition, % at 7.35 µM; 290,000 tested, 1.2% active;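 active means inhibition above the campaign mean inhibition over all tested compounds plus 3 SD, cut at about 28% in these data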
HKDC1 inhibitor: blocks human hexokinase HKDC1 activity; 340,000 tested, 0.16% active; inhibition, % at 20 µM; Q2TB90; AID 493160; recombinant HKDC1, G6PDH/diaphorase resazurin coupled fluorescence;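 active means inhibition above about 35% when tested at 20 µM, limit read from the data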
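Test system: Recombinant HKDC1 (HK5) hexokinase enzyme, produced in-house | Input: HKDC1 at 5 µg/mL | Buffer or medium: Tris pH 8.0 buffer with MgCl2, Tween-20, BSA, BME | Schedule: 90 min reaction incubation at room temperature, dark | Technique: Resazurin-to-resorufin fluorescence via G6PDH and diaphorase coupling, 525/613 nm | Controls: DMSO wells with and without enzyme mix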
APOBEC3A confirm: APOBEC3A (human) deaminase inhibition, confirmed | shares compounds with APOBEC3A inh | recombinant A3A, ssDNA deaminase UDG fluorescence assay | inhibition, % at 20 µM | 1,400 tested, 63% active;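 active means inhibition reaching a set limit, 80% of the first screen's cutoff, at 20 µM in any replicate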
UDG A3A counter: counter-screen for APOBEC3A inhibitors: UDG | shares compounds with APOBEC3A inh | UDG counterscreen, FAM/TAMRA uracil oligo fluorescence | inhibition, % at 20 µM | 1,000 tested, under 10 active; call rule not given here
A number is an active result; – = inactive; · = no result given.

SMILES | PfG6PD inh | A3G deaminase | APOBEC3A inh | UBC9 SUMO inh | M18AAP inhibitor | HKDC1 inhibitor | APOBEC3A confirm | UDG A3A counter
O=C(COC(=O)c1cc2c(s1)CCCC2)Nc1ccc(Cl)cn1 | – | – | – | – | – | – | · | ·
CCN(C(=O)Cn1c(=O)oc2ccccc21)c1cccc(C)c1 | – | – | 100.5 | – | – | – | – | ·
O=C(NCC1CCCO1)c1cccs1 (stereo unspecified) | – | – | – | – | – | – | · | ·
Cc1cc(C)nc(/N=C2/NC(=O)CS2)n1 | – | – | 64 | – | – | – | – | –
COc1ccc(NS(=O)(=O)c2cccc(C(=O)OCC(=O)NC3CC3)c2)cc1 | – | – | – | – | – | – | · | ·
CCOC(=O)CN1C(=O)S/C(=C/c2ccco2)C1=O | – | – | – | – | – | – | · | ·
Cc1c(C(=O)N/N=C/c2cccnc2)sc(=S)n1C | – | – | – | – | – | – | · | ·
CCCCC(=O)Nc1ccc(Br)cn1 | – | – | – | – | – | – | · | ·
Cc1ccc(N(C)C(=O)n2cnc3ccccc32)cc1 | – | – | 52 | – | – | – | – | –
COc1ccc(Cn2nnnc2C(C(C)C)N2CCN(c3ccccc3OC)CC2)cc1 (stereo unspecified) | – | – | – | – | – | – | · | ·
O=C(COc1cccc([N+](=O)[O-])c1)N/N=C/c1ccco1 | – | – | – | – | – | – | · | ·
CCCCn1c2c(c(=N)c3ccccc31)CCC2 | – | – | 88 | – | – | – | 41 | –
COc1cc(OC)cc(N(C(=O)C2COc3ccccc3O2)C(C(=O)NC2CCCCC2)c2ccc(O)cc2)c1 (stereo unspecified) | – | – | – | – | – | – | · | ·
Cc1ccc(NC(=O)c2ccccc2CCc2ccccc2)c(C)c1 | – | – | 99.7 | – | – | – | – | ·
O=C(COC(=O)/C=C/c1ccco1)NCc1ccco1 | – | – | 49 | – | – | – | 36 | –
O=C1Nc2ccccc2/C1=N/c1sc2c(c1C(=O)NCCc1ccccc1)CCCC2 | – | – | 44 | – | – | – | – | –
O=C(Nn1cnnc1)c1ccccc1F | – | – | – | – | – | – | · | ·
COc1ccc(C(=O)N/N=C/c2ccc(OC)c(COc3ccccc3)c2)cc1 | – | – | – | – | – | – | · | ·
CC(C)(C)c1cc(C(=O)NNC(=O)Nc2ccccc2)n(Cc2ccccc2)n1 | – | – | 61 | – | – | – | – | –
Cn1c(CNC(=O)c2ccco2)nnc1SCC(=O)N1c2ccccc2Sc2ccccc21 | – | – | 63 | – | – | – | 58 | –
N#C/C(=C\c1c[nH]c2ccccc12)C(N)=O | – | – | – | – | – | – | · | ·
COc1cccc(CNc2ccc3[nH]c(=O)[nH]c3c2)c1OCc1ccccc1 | – | – | – | – | – | – | · | ·
CC(C)(C)OC(=O)N1CC(O)CC1C(=O)OCC(=O)c1ccc(Cl)cc1 (stereo unspecified) | – | – | 41.8 | – | – | – | – | ·
Cc1cc(C)cc(N(C(=O)c2csnn2)C(C(=O)NC(C)(C)C)c2cccs2)c1 (stereo unspecified) | – | – | 68 | – | – | – | – | –
O=C(NC1=NCCS1)C1CCN(S(=O)(=O)c2cc([N+](=O)[O-])ccc2Cl)CC1 | – | – | 53 | · | · | – | 53 | –
SMILES | PfG6PD inh | A3G deaminase | APOBEC3A inh | UBC9 SUMO inh | M18AAP inhibitor | HKDC1 inhibitor | APOBEC3A confirm | UDG A3A counter
CCN1C(=NCCN2CCOCC2)N[C@@H](c2ccccc2)C(C(=O)OC)=C1C | – | – | 49 | – | – | – | 52 | –
CCn1cc(/C=N\NC(=O)c2ccc3c(c2)c(C)c(C)n3Cc2ccccc2)c(C)n1 | – | – | – | – | – | – | · | ·
Cc1ccc(NC(=O)c2cc([N+](=O)[O-])ccc2N2CCOCC2)cc1S(=O)(=O)N1CCOCC1 | – | – | 42 | – | – | – | – | ·
CC(=O)OCC[n+]1c(C)n(-c2ccccc2)c2ccc(Cl)cc21 | – | – | 42 | – | – | – | 84 | –
COc1cc(SC)ccc1C(=O)N1CCN(c2ccccc2OC)CC1 | – | – | – | – | – | – | · | ·
CN(C)c1cccc(NC2=CC(=[N+]3CCOCC3)CC(C)(C)C2)c1 | – | – | 41 | – | – | – | – | ·
COc1ccc(N2CC(C(=O)NCc3ccco3)CC2=O)cc1 (stereo unspecified) | – | – | 41 | – | – | – | 46 | –
Cc1cc(Br)ccc1SCC(=O)OCC(=O)NCc1ccco1 | – | – | 59 | – | – | – | 43 | ·
Nc1nncn1C(=O)c1c(Cl)cccc1Cl | – | – | – | – | – | – | · | ·
O=C(Nc1ccc(Cl)cc1)c1ccc2c(=O)n3c(nc2c1)CCCCC3 | – | – | 52 | – | – | – | – | ·
CCOC(=O)c1cc2sccc2n1CC(=O)N1CCCc2ccccc21 | – | – | – | – | – | – | · | ·
O=C(Nc1ccc(NC(=O)C2CC2)cn1)c1ccccc1Cl | – | – | 43 | – | – | – | – | –
O=S1(=O)CCN(C(CO)c2ccccc2)CC1 (stereo unspecified) | – | – | – | – | – | – | · | ·
CC(=O)c1ccc[n+](CC(=O)NC(C)c2ccccc2)c1 (stereo unspecified) | – | – | 61.9 | – | – | – | 64.3 | –
C/C(CC(=O)Nc1ccc(Cl)c(Cl)c1)=N\NC(=O)C(=O)N1CCCCC1 | – | – | 62 | – | – | – | 16 | –
O=C1N=C(N2CCCC2C(=O)O)S/C1=C\c1ccco1 (stereo unspecified) | – | – | 44 | – | – | – | 19 | –
COc1ccccc1CN1CCNC(=O)C1CC(=O)NCCOc1cccnc1 (stereo unspecified) | – | – | – | – | – | – | · | ·
COCCn1c(/C=C/c2ccccc2)nc2ccccc21 | – | – | – | – | – | – | · | ·
Cc1ccc(OCc2ccoc2C(=O)O)cc1C | – | – | 42 | – | – | – | 37 | –
Cn1c(-[n+]2c(-c3ccccc3)cc(-c3ccccc3)cc2-c2ccccc2)nc2c([N+](=O)[O-])cccc21 | – | – | – | – | – | – | · | ·
Cc1ccc(S(=O)(=O)c2c(N)n(CCCO)c3nc4ccccc4nc23)cc1 | – | – | – | – | – | – | · | ·
O=C(CCC(=O)n1ncc2ccccc21)N1CCCCC1 | – | – | – | – | – | – | · | ·
Cc1ccc(C)c(SCC(=O)OCC(=O)c2ccco2)c1 | – | – | 54 | – | – | – | 51 | –
O=C1CCCCc2cc(O)c(O)cc21 | – | · | · | · | · | · | · | ·

Screening data as filed in PubChem BioAssay.
